Yeast life ext – compounds extending yeast replicative lifespan, primary screen, S. cerevisiae, OD615; S. cerevisiae growth with nicotinamide; deaD strain in restrictive glucose medium; inhibition of the nicotinamide effect, % at 10 µM; AID 775, 2007; actives 0.68% (n = 130,000);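 active = inhibition above a set limit, placed 3 SD over the median of all compounds, cut at about 26% in these data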;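 note: 0% = nicotinamide-treated wells and 100% = cells grown without nicotinamide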
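System: DeaD-strain S. cerevisiae / Buffer or medium: CSMM-D, restrictive glucose (dextrose) synthetic minimal medium / Probe or stimulus: nicotinamide, 1.5 mM, co-present with compound / Compound: one concentration, 10 µM, DMSO 0.25% / Incubation: 48 h compound exposure at 30 °C, humidified / Technique: optical density (absorbance) at 615 nm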
BB579 growth dn – growth inhibitors of yeast BB579 in restrictive medium, primary screen, yeast lifespan-shortening project, S. cerevisiae | OD615, 48 h | inhibition, % at 10 µM | actives 0.51% (n = 140,000) | AID 804, 2007;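 active = inhibition above a set limit, 3 SD over the mean compound inhibition, cut at about 44% in these data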
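Test system: Saccharomyces cerevisiae DeaD strain BB579, replicative lifespan model yeast | Buffer or medium: Restrictive CSMM-D medium | Doses: One dose, 10 µM compound with 0.25% DMSO | Incubation: 48 h exposure, 30 °C | Detection: Culture absorbance at 615 nm | Control set: Amphotericin B at 10 µg/mL as positive control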
DAT uptake mod – changed hDAT dopamine uptake under cocaine IC80, either direction, primary screen, cocaine antagonist project, cell-based, LLC-PK1 hDAT, [14C]-dopamine uptake, MLSMR; LLC-PK1 hDAT cells, [14C]-dopamine uptake with cocaine IC80; actives deviate in either direction; B-score at 10 µM; actives 1.3% (n = 110,000); AID 449768, 2010;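 active = Z score or B-score, a plate-position-corrected score, falls beyond the plate's 99.7% confidence bounds, in either direction; inactive = both scores lie inside the 99.7% bounds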;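 note: scored against the spread of the other compound wells on the same plate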
Target sequence (Q01959 whole entry, looked up): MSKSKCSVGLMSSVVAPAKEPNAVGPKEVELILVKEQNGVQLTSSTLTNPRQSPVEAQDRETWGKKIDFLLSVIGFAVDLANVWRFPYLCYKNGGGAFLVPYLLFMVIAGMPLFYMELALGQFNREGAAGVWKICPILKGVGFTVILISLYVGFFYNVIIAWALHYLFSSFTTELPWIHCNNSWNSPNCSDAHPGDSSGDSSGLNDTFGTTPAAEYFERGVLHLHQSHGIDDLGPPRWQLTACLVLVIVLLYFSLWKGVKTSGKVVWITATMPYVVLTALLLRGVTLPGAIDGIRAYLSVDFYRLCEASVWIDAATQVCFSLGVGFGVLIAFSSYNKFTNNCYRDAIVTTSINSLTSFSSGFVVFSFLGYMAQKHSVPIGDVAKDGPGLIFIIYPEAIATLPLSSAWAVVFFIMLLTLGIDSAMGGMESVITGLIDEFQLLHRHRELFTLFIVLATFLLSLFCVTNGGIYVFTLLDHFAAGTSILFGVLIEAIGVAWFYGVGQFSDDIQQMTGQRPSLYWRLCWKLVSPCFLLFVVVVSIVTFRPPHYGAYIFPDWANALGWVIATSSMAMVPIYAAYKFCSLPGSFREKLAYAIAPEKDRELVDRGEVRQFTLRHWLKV
RAM network inh – inhibitors of the yeast RAM network, primary screen, dse1pr::URA3 reporter, 5-FOA selection | S. cerevisiae dse1pr::URA3 reporter, 5-FOA growth OD615, 2 d; analog-sensitive cbk1-as2 kinase mutant strain | inhibition, % at 50 µM | actives 1.8% (n = 190,000);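 active = inhibition above a set limit, 3 SD over mean compound inhibition, cut at about 8.4% in these data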;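 note: 0% = DMSO-only wells with no growth and 100% = 10 µM 1-NA-PP1 full growth; inhibition rescues growth on 5-FOA so higher OD means more RAM inhibition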
Measles CPE – compounds protecting cells from measles virus cytopathic effect, primary screen, measles RdRp inhibitor project, single point, MLSMR library, absorbance. Measles virus-infected cells, CPE protection. protection (pct of control), % at 4 µM. actives 1.5% (n = 140,000); in the data active = protection mostly above about 24%, no sharp cut-off; inactive = mostly below about 26%
WT yeast gro inh – growth inhibition of WT strain, primary screen, mitochondrial fusion inhibitor project, WT and mutant strains, chemical genetic; inhibition, % at 10 µM; actives 2.1% (n = 190,000); mitochondrial fusion phenotypic screen; in the data active = inhibition above about 58%; tested in S. cerevisiae
* marks the source's active call; other numbers are inactive results; / = no result shown. In the library only some 6.1% were active in any assay of this set; here they are far more common.

SMILES | Yeast life ext | BB579 growth dn | DAT uptake mod | RAM network inh | Measles CPE | WT yeast gro inh
COC(=O)[C@@H](NC(=O)Nc1ccc(C(C)=O)cc1)C(C)C | -6 | -26 | -1.1 | 2 | 104* | 0
Cc1cccc(-c2noc(CN(C(=O)/C=C/c3ccccc3Cl)C(C)C)n2)c1 | 3 | -53 | / | 11* | 10 | 47
CCOC(=O)CSc1n[nH]c(NS(=O)(=O)c2ccccc2C(F)(F)F)n1 | / | / | / | 0 | / | 2
COc1ccc(OC)c(S(=O)(=O)N2CCC(C(=O)Nc3cccc(C(F)(F)F)c3)CC2)c1 | -2 | -50 | 0.34 | 3 | 10 | 21
COCC(C)NCc1ccc(OC)c(Br)c1 (stereo not given) | / | / | / | 1 | / | -3
CC(NC(=O)c1sc2ccccc2c1Cl)C1CCCO1 (stereo not given) | -3 | -42 | / | 0 | 21 | -7
O=C1NC(=O)/C(=C\c2ccc(O)cc2O)S1 | / | / | / | -1 | / | -9
Cc1cc(C)cc(NC(=O)C2(c3ccccc3)CC2(Cl)Cl)c1 (stereo not given) | 1 | -34 | -0.89 | 3 | 24 | -16
Cc1cccc(NC(=O)CSc2nc3ccccc3c3nc(CCc4c(C)n[nH]c4C)nn23)c1 | -14 | -41 | 3.8* | 2 | 3 | -13
CC(C)c1ccc(NC(=S)N(C)CCc2ccccn2)cc1 | / | / | / | 1 | / | 74*
CCOC(=O)C1CCCN(c2cc(C)nc3cc(-c4ccc(Cl)cc4)nn23)C1 (stereo not given) | / | -23 | 0.00047 | 0 | 3 | 16
Cc1ccccc1NC(=O)/C(=C/c1ccco1)c1ccccc1 | -7 | 15 | -0.07 | -1 | 10 | -4
CC1CCCCN1C(=O)Cn1cc(C#N)c2ccccc21 (stereo not given) | / | -11 | -0.2 | 1 | 40* | -9
CC(C(=O)Nc1sc2c(c1C(=O)NCC1CCCO1)CCC2)N1C(=O)c2ccccc2C1=O (stereo not given) | 13 | 6 | / | 2 | 4 | 14
Cc1ccc(-n2c(C)cc(C(=O)COc3c(CO)cc(F)cc3CO)c2C)cc1C | -2 | -23 | / | 5 | 8 | 5
C=CCNc1oc(/C=C/c2ccccc2)nc1C#N | -22 | -24 | -0.54 | 2 | 8 | 21
CC(C)(C)CC(C)(C)NC(=O)Nc1cccc([N+](=O)[O-])c1 | / | / | / | 2 | / | 64*
CN(C(=O)c1ccncc1)c1nnc(-c2cnccn2)s1 | -5 | 11 | -1 | 0 | 32* | 2
CCOc1ccc2[nH]c(=O)c(CN(CC3CCCN3CC)C(=O)NCc3ccccc3)cc2c1 (stereo not given) | -22 | -12 | 0.77 | 1 | 25* | 3
Cc1ccccc1NC(=O)Cc1nc(CSc2nnc(-c3ccc4c(c3)OCO4)o2)cs1 | -6 | -21 | 0.56 | 6 | 4 | -9
COc1cc(NC(=O)CSc2nncn2C)c(C)cc1[N+](=O)[O-] | / | / | / | 1 | / | 3
COc1ccc(S(=O)(=O)N2CCCCC2)cc1C(C)C | 5 | -24 | -0.065 | 10* | 3 | 13
Cc1ccc(NC(=O)c2ccc(-c3nn(C)c(=O)c4ccccc34)cc2)cc1 | -4 | -32 | 0.84 | 1 | 31 | 13
CC1CCc2cc(F)cc3c(O)c(C(=O)NCC4CCCO4)c(=O)n1c23 (stereo not given) | -1 | -66 | 1.3 | 11* | 14 | 10
O=C(NC1CCCC1)C(c1ccsc1)N(Cc1ccccc1)C(=O)Cc1cccs1 (stereo not given) | -18 | -20 | / | 7 | 63* | -13
SMILES | Yeast life ext | BB579 growth dn | DAT uptake mod | RAM network inh | Measles CPE | WT yeast gro inh
CSc1ccc(CN2CCC(C(=O)NCc3ccc(C)cc3)CC2)cc1 | / | / | / | 1 | / | 14
CCOc1ccc2nc(SC3CC(=O)N(c4cccc(OC)c4)C3=O)sc2c1 (stereo not given) | -2 | -23 | / | 3 | 7 | 32
CC(C)(C)c1nn2cnnc2n(/N=C/c2ccccc2)c1=O | 9 | 2 | / | 1 | 11 | 6
Clc1ccccc1Cn1c(/C=C/c2ccco2)nc2ccccc21 | 3 | -31 | / | 0 | 5 | 78*
Cn1c(Oc2ccc3c(c2)OCO3)nc2c1c(=O)n(Cc1ccccc1)c(=O)n2C | -13 | -45 | -0.047 | 5 | 4 | 98*
CC(=O)c1ccc(-n2c(C)ccc2-c2ccccc2)cc1 | -19 | 5 | -1.4 | 2 | 4 | 62*
COc1ccc(OC)c(NC(=O)Cn2cc(C(=O)c3ccco3)c3ccccc32)c1 | 3 | -37 | -0.13 | 2 | 8 | -11
CCOC(=O)Cn1cnc2sc3c(c2c1=O)CCC3 | -6 | -61 | -0.081 | 0 | 15 | -8
COc1ccc2oc(=O)c(-c3csc(Nc4cccc(O)c4)n3)cc2c1 | -2 | -23 | / | 4 | 7 | 74*
COc1cc(NC(=S)NCCC(c2ccccc2)c2ccccc2)cc(OC)c1 | -4 | 13 | / | 9.1* | 15 | 66*
Cc1cc(C)c(S(=O)(=O)N2CCC(C(=O)NCc3ccc(Cl)cc3Cl)CC2)c(C)c1 | -5 | -60 | 0.14 | 6 | 19 | 75*
Cc1cccc(/C=C/C(=O)c2cc(Br)ccc(=O)c2O)c1 | -14 | 95* | -0.42 | 2 | 7 | 3
CCCCC(=O)NC(=S)NNS(=O)(=O)c1ccccc1 | 11 | -30 | / | 1 | 42* | -20
Cc1cc([N+](=O)[O-])ccc1NC(=O)CN1C2CCC1CC(NC(=O)NC13CC4CC(CC(C4)C1)C3)C2 (stereo not given) | / | / | / | -1 | / | -14
COC(=O)[C@@H](NC(=O)NCc1ccc(F)cc1)C(C)C | 6 | -18 | 0.029 | 0 | 8 | -7
O=C(NCc1ccc(F)cc1)C1CCCN1C(=O)NCc1ccccc1 (stereo not given) | -5 | -34 | -1.3 | 0 | 17 | 9
O=c1[nH]c2ccccc2nc1Cc1ccccc1 | 43* | -72 | 0.046 | 1 | 17 | 19
O=c1cc2c(nn1Cc1ccc(F)cc1)-c1ccccc1CC2 | / | / | / | 0 | / | 58
O=C1c2cccc3cccc(c23)C(=O)N1c1cccnc1 | -31 | 49* | 0.26 | -1 | 2 | 49
CCC1Oc2ccc(C)cc2N(CC(=O)NCCCN2CCCCC2CC)C1=O (stereo not given) | -5 | -10 | -0.92 | 0 | 14 | 81*
